This is an account of results in ChEMBL document CHEMBL3232870, “Discovery of 3-(4-methanesulfonylphenoxy)-N-[1-(2-methoxy-ethoxymethyl)-1H-pyrazol-3-yl]-5-(3-methylpyridin-2-yl)-benzamide as a novel glucokinase activator (GKA) for the treatment of type 2 diabetes mellitus” (Bioorg Med Chem, 2014).

A short description of series [1]: Cmax in male Sprague-Dawley rat at 1000 mg/kg, po measured on day 1. As to conditions: in vivo; call rule not given here. The format is ADME, organism-based. Further details: dose 1000 mg/kg, route oral. The essentials: (§1)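 Sprague–Dawley rats, 5 weeks old at arrival, both sexes. Given the compound by oral gavage once daily for 14 days at 0, 250, 500 or 1000 mg/kg/day, with 0.5% methylcellulose as vehicle. Toxicokinetic parameters were determined on Day 1 and Day 14.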

Series [2] is described as follows: AUC (0 to t) in female Sprague-Dawley rat at 1000 mg/kg, po measured on day 1. The format is ADME, organism-based. Further details: dose 1000 mg/kg, route oral. Conditions: plasma. The method in brief:
as §1

For series [3], the target named is T1, Cytochrome P450 1A2 (Homo sapiens, UniProt P05177).
T1 sequence (P05177 whole entry): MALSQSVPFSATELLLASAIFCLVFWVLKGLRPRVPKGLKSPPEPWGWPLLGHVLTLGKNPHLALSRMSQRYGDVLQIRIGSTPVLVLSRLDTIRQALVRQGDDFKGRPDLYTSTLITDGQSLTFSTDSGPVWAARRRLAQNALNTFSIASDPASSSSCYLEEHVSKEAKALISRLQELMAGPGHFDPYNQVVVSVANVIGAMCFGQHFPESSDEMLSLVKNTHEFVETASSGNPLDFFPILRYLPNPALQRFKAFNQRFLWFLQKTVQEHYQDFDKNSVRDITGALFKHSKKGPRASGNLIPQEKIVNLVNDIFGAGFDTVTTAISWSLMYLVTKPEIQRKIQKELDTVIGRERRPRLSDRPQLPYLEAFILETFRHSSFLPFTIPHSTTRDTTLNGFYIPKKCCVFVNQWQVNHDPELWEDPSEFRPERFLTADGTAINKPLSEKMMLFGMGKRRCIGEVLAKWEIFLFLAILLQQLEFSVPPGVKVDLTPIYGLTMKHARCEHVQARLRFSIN
Briefly: Inhibition of CYP1A2 in human liver microsomes. The class given is ADME. The method in brief:
(§2)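 Pooled human liver microsomes at 0.25 mg/mL, each with a CYP-selective substrate and test compound up to 25 µM, preincubated at 37 °C. It is stopped on ice with ice-cold acetonitrile and centrifuged, and the supernatant is analysed by LC–MS/MS.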

The nature of series [4]: Tmax in female Sprague-Dawley rat at 250 mg/kg, po measured on day 1. The class given is ADME, organism-based. Also on record: dose 250 mg/kg, route oral. As to conditions: in vivo. The method in brief: (§3)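 Sprague–Dawley rats of both sexes, 5 weeks old at arrival, received daily oral gavage at 0, 250, 500 or 1000 mg/kg/day for 14 days. Vehicle was 0.5% methylcellulose at 10 mL/kg. Toxicokinetics were taken on Day 1 and Day 14. Necropsy was by Day 15. Testis was fixed in modified Davidson's fixative, paraffin-sectioned and H&E-stained, with histopathology on control and high-dose groups only.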

Series [5] addresses T2, Hexokinase-4 (Homo sapiens, UniProt P35557).
T2 sequence (P35557 whole entry): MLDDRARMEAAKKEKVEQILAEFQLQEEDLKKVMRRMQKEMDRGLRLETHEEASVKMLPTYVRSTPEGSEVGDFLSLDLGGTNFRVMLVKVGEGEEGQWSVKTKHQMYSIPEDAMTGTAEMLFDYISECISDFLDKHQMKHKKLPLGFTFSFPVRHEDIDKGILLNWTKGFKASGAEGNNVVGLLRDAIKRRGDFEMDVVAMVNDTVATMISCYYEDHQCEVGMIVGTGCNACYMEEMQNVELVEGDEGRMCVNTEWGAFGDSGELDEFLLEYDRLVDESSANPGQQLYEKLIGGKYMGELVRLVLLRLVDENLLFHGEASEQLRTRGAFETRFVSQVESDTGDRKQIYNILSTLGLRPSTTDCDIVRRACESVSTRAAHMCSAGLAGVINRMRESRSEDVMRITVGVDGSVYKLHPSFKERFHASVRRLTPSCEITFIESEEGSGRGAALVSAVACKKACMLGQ
In words: Activation of recombinant human pancreatic glucokinase using 10 mM glucose by spectrophotometry. The method in brief: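 Purified recombinant human pancreatic glucokinase, compounds in DMSO. Buffer: 25 mM HEPES pH 7.4, 10 mM glucose, 25 mM KCl, 1 mM MgCl2, 1 mM DTT, 1 mM ATP, 1 mM NADP, 2.5 U/mL G6PDH. Activity was expressed against DMSO-only control (100%). EC50 came from 12 concentrations fitted to a variable-slope sigmoidal curve. Values are means of three duplicate runs.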

The nature of series [6]: Mean residence time in ICR mouse at 3 mg/kg, iv and 10 mg/kg, po. Conditions: in vivo. The class given is ADME, organism-based. The essentials: (§4)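 Male ICR mice and 7-week-old SD rats received a 3 mg/kg iv bolus or a 10 mg/kg oral gavage dose. Plasma was precipitated with 2 volumes of acetonitrile and analysed by HPLC. Parameters came from noncompartmental analysis.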

Series [7] has as its system Mus musculus. Briefly: Antidiabetic activity in glucose-treated C57BL/J6 db/db mouse assessed as reduction of glucose AUC at 50 mg/kg, po preincubated for 30 mins followed by glucose challenge measured after 30 to 180 mins by oral glucose tolerance test relative to control. The class given is functional. Further details: scale not given: the % may be the effect or the level left. As to conditions: in the assay text read “C57BL/J6 mouse” for “C57BL/J6 db/db mouse”. The essentials:
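Oral glucose tolerance test. Mice: eight-week-old male C57BL/6 or ten-week-old male C57BLKS/J db/db, fasted overnight with water. Compound or 0.5% methylcellulose vehicle given orally, then an oral 2 g/kg glucose challenge 30 min later. Tail-tip blood glucose was read just before and at 30, 60, 90, 120 and 180 min. AUC was calculated from the time–glucose curve; n = 6.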

A short description of series [8]: Oral bioavailability in Sprague-Dawley rat at 10 mg/kg. The class given is ADME, organism-based. Conditions: in vivo. The method in brief:
as §4

Series [9] in a line: Cmax in female Sprague-Dawley rat at 1000 mg/kg, po measured on day 14. The format is ADME, organism-based. Conditions: in vivo. Further details: dose 1000 mg/kg, route oral. The method in brief:
as §1

The nature of series [10]: Tmax in female Sprague-Dawley rat at 1000 mg/kg, po measured on day 14. The class given is ADME, organism-based. Further details: dose 1000 mg/kg, route oral. As to conditions: in vivo. The essentials: as §3
The test system of series [11] is Salmonella typhimurium. In words: Cytotoxicity in Salmonella typhimurium TA100 at 1.5 to 5000 ug/plate in absence of S9 fraction. The format is organism-based. Conditions: salmonella enterica subsp. enterica serovar typhimurium. The essentials:
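Ames reverse mutation test by direct plate incorporation in S. typhimurium TA98 and TA100, with or without Aroclor 1254-induced rat liver S9 mix. Compound in DMSO at 1.5–5000 µg/plate, plated in top agar, incubated 37 °C for about 50 h, then revertant colonies counted. Plates were checked for precipitation and cytotoxicity. A positive was a reproducible, dose-related increase in revertants of more than 2-fold.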

In series [12] the test system is Canis familiaris. Briefly: Toxicity in Beagle dog assessed as testicular effect administered repeated dose level of 300 mg/kg/day, po administered on days 3, 6 and 8 by hematoxylin and eosin staining-based microscopy. The format is organism-based, Canis lupus familiaris. Further details: route oral. As to conditions: in vivo. The method in brief: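 Dogs received escalating oral doses of 100, 300 and 1000 mg/kg/day over 8 days (Days 3, 6 and 8 for each dose). Vehicle was 0.5% methylcellulose at 5 mL/kg. Two animals were necropsied at termination, and testes were fixed in modified Davidson's fixative, paraffin-embedded, H&E-stained and examined microscopically.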

Series [13] has as its target Cytochrome P450 3A (Homo sapiens, UniProt P08684+P20815+Q9HB55+P24462). In words: Inhibition of CYP3A in human liver microsomes. The format is ADME. The essentials: as §2
On the technique in general: Liver microsomes are vesicles of endoplasmic reticulum, rich in cytochrome P450 enzymes.

Series [14] is described as follows: AUC in ICR mouse at 3 mg/kg, iv and 10 mg/kg, po. The class given is ADME, organism-based. Conditions: plasma. The method in brief: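 Male ICR mice and 7-week-old SD rats received a 3 mg/kg intravenous bolus or a 10 mg/kg oral gavage dose. Plasma was deproteinized with acetonitrile (2 volumes) and compound measured by HPLC. Parameters came from noncompartmental analysis.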

In the case of `COCCOCn1ccc(NC(=O)c2cc(Oc3ccc(S(C)(=O)=O)cc3)cc(-c3ncccc3C)c2)n1`, the figures for the Cmax in series [1] and in series [9] were 4250 ng/mL and 5210 ng/mL, respectively. For the same molecule, the AUC(0-t) (commonly exposure summed from dosing to a finite time, without extrapolation to infinity) in series [2] stood at 29200 ng·h/mL. Moreover, the “inhibition (INH)” value in [3] and in series [13] was “Not Active” in each case. The results for the Tmax in [4] and in series [10] were 3.7 h and 2.7 h, respectively. For the same molecule, the concentration for a half-maximal effect (EC50) – broadly, the concentration that produces a half-maximal response – in [5] came to 0.315 µM. Moreover, the mean residence time MRT (as a rule, the average time that molecules of a dose stay in the body) in series [6] is 0.92 h. Besides, the Activity is 32.3% in series [7], “Non-toxic” in series [11] and “Non-toxic” in series [12]. In addition, the bioavailability (commonly the share of a dose that reaches the circulation, judged against a reference dose that is usually intravenous) in series [8] is 22%. Also, the exposure (AUC) – broadly, the area under the concentration-time curve, a measure of exposure – in series [14] worked out at 11900 ng·h/mL.
